Test results reported in ChEMBL document CHEMBL1255259, “Phosphorothioate-modified oligodeoxynucleotides inhibit human cytomegalovirus replication by blocking virus entry” (Antimicrob Agents Chemother, 2008).
Active and inactive are the calls of the source. The calls are words filed in the database; no cut-off is given here.

How the values were obtained:
Human betaherpesvirus 5 [1] = assay: Antimicrobial activity against Human cytomegalovirus isolate 1814 infected in compound pretreated HELF assessed as inhibition of viral replication; format: functional, organism-based; details: Human betaherpesvirus 5, isolate 1814, HELF
How it was run: (§1)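 HELF pretreated 1 h with ODN, infected with clinical HCMV isolate (VR1814 or AL1, HUVEC-propagated) at MOI 1; ODN kept after 2 h adsorption. At 6 days p.i., yield titrated on HELF; IC50 from concentration–plaque reduction plot.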

Human betaherpesvirus 5 [2] = assay: Antimicrobial activity against Human cytomegalovirus isolate 1814 infected in compound pretreated HUVEC assessed as inhibition of viral replication; format: functional, organism-based; details: Human betaherpesvirus 5, isolate 1814, HUVEC
How it was run: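 HUVEC (passages 2–6, EGM-2 with 2% FBS) pretreated 1 h with ODN and infected with HCMV VR1814 at MOI 1; ODN maintained after 2 h adsorption. Yield at 6 days p.i. titrated on HELF; IC50 from concentration-dependent plaque reduction.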

[3] = Cytotoxicity against HELF assessed as cell viability after 6 days by MTT assay; format: cell-based; details: human, HELF cells
How it was run: (§2)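 HELF exposed to rising ODN concentrations (up to 10 μM) for 6 days; viable cells measured by MTT. CC50 taken as concentration that cuts viability to 50%.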

[4] = Antimicrobial activity against Murine cytomegalovirus (strain Smith) infected in compound pretreated mouse NIH 3T3 cells assessed as inhibition of viral replication; format: functional, cell-based; details: Murid betaherpesvirus 1, NIH3T3
How it was run: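 NIH 3T3 pretreated 1 h with ODN, infected with MCMV Smith (MOI 1); ODN kept after 2 h adsorption at 37°C. Harvest at 6 days p.i., sonication, plaque assay on NIH 3T3; IC50 from plaque reduction. Means ± SD, three experiments.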

Human alphaherpesvirus 1 [5] = assay: Antimicrobial activity against Human herpesvirus 1 infected in compound pretreated HELF assessed as inhibition of viral replication at 0.1 uM; format: functional, organism-based
How it was run: (§3)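 HELF pretreated with ODN (0.1 or 1 μM) 1 h before infection with a clinical HSV-1 isolate at MOI 0.1; ODN kept in medium after 2 h adsorption. Harvest at 48 h p.i., sonication, plaque titration on Vero cells. Means ± SD of three independent experiments.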

Human alphaherpesvirus 1 [6] = assay: Antimicrobial activity against Human herpesvirus 1 infected in compound pretreated HELF assessed as inhibition of viral replication at 1 uM; format: functional, organism-based; how it was run: as §3
unidentified adenovirus = assay: Antimicrobial activity against unidentified adenovirus infected in compound pretreated HELF assessed as inhibition of viral replication; format: functional, organism-based
How it was run: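 HELF pretreated 1 h with ODN (0.1 or 1 μM), infected with an adenovirus clinical isolate (MOI 1); ODN kept after 2 h adsorption. Harvest at 4 days p.i., sonication, plaque titration on HELF. Means ± SD, three experiments.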

[7] = system: Vesicular stomatitis Indiana virus; assay: Antimicrobial activity against Vesicular stomatitis Indiana virus infected in compound pretreated HELF assessed as inhibition of viral replication; format: functional, organism-based
How it was run: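 HELFs exposed to ODN (0.1 or 1 μM) for 1 h, then infected with VSV serotype Indiana at MOI 1 (2 h adsorption, 37°C). ODN kept in the medium until 48 h p.i. Cells and supernatants were pooled, sonicated and titrated by plaque assay on HELFs. Data are means ± standard deviations of three independent experiments, duplicate wells.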

Human betaherpesvirus 5 [8] = assay: Antimicrobial activity against Human cytomegalovirus AD169 infected in compound pretreated HELF assessed as expression of immediate early 1 protein by immunoblotting; format: functional, organism-based
How it was run: (§4)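 HELF pretreated with ODN (1 μM) 1 h before and during infection with HCMV AD169 (MOI 1). Whole-cell extracts taken at set times p.i., run on 8% SDS-PAGE (50 μg protein/lane), immunoblotted with MAbs to IE1/IE2, UL44 (early) or UL99 (late); actin as loading control.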

Human betaherpesvirus 5 [9] = assay: Antimicrobial activity against Human cytomegalovirus AD169 infected in compound pretreated HELF assessed as expression of immediate early 2 protein by immunoblotting; format: functional, organism-based; how it was run: as §4
Human betaherpesvirus 5 [10] = assay: Antimicrobial activity against Human cytomegalovirus AD169 infected in compound pretreated HELF assessed as expression of early protein by immunoblotting; format: functional, organism-based; how it was run: as §4
Human betaherpesvirus 5 [11] = assay: Antimicrobial activity against Human cytomegalovirus AD169 infected in compound pretreated HELF assessed as expression of late protein by immunoblotting; format: functional, organism-based; how it was run: as §4
Human betaherpesvirus 5 [12] = assay: Antimicrobial activity against Human cytomegalovirus AD169 infected in compound pretreated HELF measured as immediate early 1 mRNA level by RT-PCR; format: functional, organism-based
Human betaherpesvirus 5 [13] = assay: Antimicrobial activity against Human cytomegalovirus AD169 infected in compound pretreated HELF measured as immediate early 2 mRNA level by RT-PCR; format: functional, organism-based
Human betaherpesvirus 5 [14] = assay: Antimicrobial activity against Human cytomegalovirus AD169 infected in HELF assessed as inhibition of viral replication at 0.1 uM measured after 6 days post-infection; format: functional, organism-based
Human betaherpesvirus 5 [15] = assay: Antimicrobial activity against Human cytomegalovirus AD169 infected in HELF assessed as inhibition of viral replication at 1 uM measured after 6 days post-infection; format: functional, organism-based
Human betaherpesvirus 5 [16] = assay: Antimicrobial activity against Human cytomegalovirus TB40 expressing EGPF tagged UL32 infected in HELF assessed as inhibition of inhibition of viral adsorption at 0.1 uM after 2 hrs by fluorescence microscopy; format: functional, organism-based
How it was run: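 Prechilled HELF on coverslips exposed to ODN (0.1 μM) or heparin (30 μg/ml) 1 h at 4°C, then infected with HCMV TB40 UL32-EGFP (MOI 20) 2 h at 4°C to permit attachment only. Washed in ice-cold PBS, fixed in 4% formaldehyde, propidium iodide counterstain; green virions imaged by confocal fluorescence microscopy. Done twice.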

Human betaherpesvirus 5 [17] = assay: Antimicrobial activity against Human herpesvirus 5 strain AD169 infected in HELF assessed as pp65 nuclear localization at 0.1 uM after 2 hrs […]; format: functional, organism-based
Human betaherpesvirus 5 [18] = assay: Antimicrobial activity against Human cytomegalovirus AD169 infected in 0.1 uM compound pretreated HELF assessed as viral DNA accumulation measured after 4 hrs post-infection by RT-PCR; format: functional, organism-based
How it was run: (§5)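 HELF treated with ODN (0.1 μM), then infected with HCMV AD169 (MOI 5). Total genomic DNA collected at 4 and 48 h p.i.; 15 ng analysed by TaqMan real-time PCR for IE1 (50 cycles, 95°C 15 s / 62°C 1 min). Copies normalized to 18S rRNA gene against plasmid standard curve. Means ± SD, three experiments.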

Human betaherpesvirus 5 [19] = assay: Antimicrobial activity against Human cytomegalovirus AD169 infected in 0.1 uM compound pretreated HELF assessed as viral DNA accumulation measured after 48 hrs post-infection by RT-PCR; format: functional, organism-based; how it was run: as §5
Human betaherpesvirus 5 [20] = assay: Antimicrobial activity against 0.1 uM compound pretreated Human cytomegalovirus AD169 infected in HELF assessed as reduction in viral titer at 4 degC; format: functional, organism-based
How it was run: (§6)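 HCMV AD169 (10^4 PFU) incubated with ODN at 0.1 μM at 4 or 37°C for various times; samples then diluted to bring ODN below an antivirally active level; residual infectivity titrated by plaque assay on HELF. Means ± SD of three independent experiments.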

Human betaherpesvirus 5 [21] = assay: Antimicrobial activity against 0.1 uM compound pretreated Human cytomegalovirus AD169 infected in HELF assessed as reduction in viral titer 37 degC; format: functional, organism-based; how it was run: as §6
Human betaherpesvirus 5 [22] = assay: Antimicrobial activity against Human cytomegalovirus AD169 infected in 0.1 uM compound pretreated HELF assessed as inhibition of viral replication measured after 6 days post-infection; format: functional, organism-based
How it was run: (§7)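 HELF pretreated with ODN 1 h before infection with HCMV AD169 (MOI 1); ODN kept in medium after 2 h adsorption at 37°C. At 6 days p.i., cells plus supernatants sonicated and titrated by plaque assay on HELF; plaques counted microscopically, expressed as PFU/ml (log10) or % of control. IC50/IC90 by linear regression; duplicate wells, three independent experiments, means ± SD.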

Human betaherpesvirus 5 [23] = assay: Antimicrobial activity against Human cytomegalovirus AD169 infected in 1 uM compound pretreated HELF assessed as inhibition of viral replication measured after 6 days post-infection; format: functional, organism-based; how it was run: as §7
Human betaherpesvirus 5 [24] = assay: Antimicrobial activity against Human cytomegalovirus AD169 infected in compound pretreated HELF assessed as inhibition of viral replication measured after 6 days post-infection; format: functional, organism-based; details: Human betaherpesvirus 5, AD169, HELF; how it was run: as §7
[25] = Cytotoxicity against HELF assessed as cell viability by MTT assay after 6 days at <=10 uM; format: cell-based; details: human, 144 h; how it was run: as §2
Human betaherpesvirus 5 [26] = assay: Antimicrobial activity against Human cytomegalovirus isolate AL1 infected in compound pretreated HELF assessed as inhibition of viral replication; format: functional, organism-based; details: Human betaherpesvirus 5, isolate AL1, HELF; how it was run: as §1

In the case of Cc1cn([C@H]2C[C@H](OP(O)(O)=S)[C@@H](COP(O)(=S)O[C@H]3C[C@H](n4cc(C)c(=O)[nH]c4=O)O[C@@H]3COP(O)(=S)O[C@H]3[C@@H](O)[C@H](n4cnc5c(=O)[nH]c(N)nc54)O[C@@H]3COP(O)(=S)O[C@H]3[C@@H](O)[C@H](n4ccc(N)nc4=O)O[C@@H]3COP(O)(=S)O[C@H]3C[C@H](n4cc(C)c(=O)[nH]c4=O)O[C@@H]3COP(O)(=S)O[C@H]3[C@@H](O)[C@H](n4cnc5c(=O)[nH]c(N)nc54)O[C@@H]3COP(O)(=S)O[C@H]3C[C@H](n4cc(C)c(=O)[nH]c4=O)O[C@@H]3COP(O)(=S)O[C@H]3C[C@H](n4cc(C)c(=O)[nH]c4=O)O[C@@H]3COP(O)(=S)O[C@H]3C[C@H](n4cc(C)c(=O)[nH]c4=O)O[C@@H]3COP(O)(=S)O[C@H]3C[C@H](n4cc(C)c(=O)[nH]c4=O)O[C@@H]3COP(O)(=S)O[C@H]3[C@@H](O)[C@H](n4cnc5c(=O)[nH]c(N)nc54)O[C@@H]3COP(O)(=S)O[C@H]3[C@@H](O)[C@H](n4ccc(N)nc4=O)O[C@@H]3COP(O)(=S)O[C@H]3C[C@H](n4cc(C)c(=O)[nH]c4=O)O[C@@H]3COP(O)(=S)O[C@H]3[C@@H](O)[C@H](n4cnc5c(=O)[nH]c(N)nc54)O[C@@H]3COP(O)(=S)O[C@H]3C[C@H](n4cc(C)c(=O)[nH]c4=O)O[C@@H]3COP(O)(=S)O[C@H]3C[C@H](n4cc(C)c(=O)[nH]c4=O)O[C@@H]3COP(O)(=S)O[C@H]3C[C@H](n4cc(C)c(=O)[nH]c4=O)O[C@@H]3COP(O)(=S)O[C@H]3C[C@H](n4cc(C)c(=O)[nH]c4=O)O[C@@H]3COP(O)(=S)O[C@H]3[C@@H](O)[C@H](n4cnc5c(=O)[nH]c(N)nc54)O[C@@H]3COP(O)(=S)O[C@H]3[C@@H](O)[C@H](n4ccc(N)nc4=O)O[C@@H]3COP(O)(=S)O[C@H]3C[C@H](n4cc(C)c(=O)[nH]c4=O)O[C@@H]3COP(O)(=S)O[C@H]3[C@@H](O)[C@H](n4cnc5c(=O)[nH]c(N)nc54)O[C@@H]3COP(O)(=S)O[C@H]3[C@@H](O)[C@H](n4ccc(N)nc4=O)O[C@@H]3COP(O)(=S)O[C@H]3C[C@H](n4cc(C)c(=O)[nH]c4=O)O[C@@H]3CO)O2)c(=O)[nH]c1=O (stereo partly drawn), the IC50 (Human betaherpesvirus 5 [1]) is reported as 38 nM, the IC50 (Human betaherpesvirus 5 [2]) is reported as 25 nM and the CC50 at 144 h [3] is reported as greater than 10000 nM. The IC50 [4] was 50 nM, the inhibition (Human alphaherpesvirus 1 [5]) was “inactive” and the inhibition (Human alphaherpesvirus 1 [6]) was “inactive”. For the same compound, the inhibition (unidentified adenovirus) was “inactive”, the inhibition [7] was “inactive” and the inhibition (Human betaherpesvirus 5 [8]) was “Active”. For the same compound, the inhibition (Human betaherpesvirus 5 [9]) was “Active”, the inhibition (Human betaherpesvirus 5 [10]) was “Active” and the inhibition (Human betaherpesvirus 5 [11]) was “Active”. The inhibition (Human betaherpesvirus 5 [12]) was “Active”, the inhibition (Human betaherpesvirus 5 [13]) was “Active” and the inhibition (Human betaherpesvirus 5 [14]) was “inactive”. For the same compound, the inhibition (Human betaherpesvirus 5 [15]) was “inactive”, the inhibition (Human betaherpesvirus 5 [16]) was “inactive” and the inhibition (Human betaherpesvirus 5 [17]) was “Active”. The inhibition (Human betaherpesvirus 5 [18]) was “Active”, the inhibition (Human betaherpesvirus 5 [19]) was “Active” and the inhibition (Human betaherpesvirus 5 [20]) was “inactive”. The inhibition (Human betaherpesvirus 5 [21]) was “inactive”, the inhibition (Human betaherpesvirus 5 [22]) was “Active” and the inhibition (Human betaherpesvirus 5 [23]) was “Active”. For the same compound, the IC50 (Human betaherpesvirus 5 [24]) was 20 nM, the IC90 (Human betaherpesvirus 5 [24]) was 65 nM and the Activity [25] was “Non-toxic”. For the same compound, the IC50 (Human betaherpesvirus 5 [26]) was 44 nM.
